Measurements from different studies.
Target: Cyclin-dependent kinase 9 (CDK9, Homo sapiens, UniProt P50750)

For `O=C(c1ccc(Nc2ncc(Cl)c(-c3cc4ccccc4s3)n2)cc1)N1CCC(N2CCCC2)CC1`, the remaining binding was 82% (binding, competition with immobilised ligand; 1 µM).
`O=C(NCC1CCOCC1)c1n[nH]cc1NC(=O)c1c(F)cccc1F` gave a remaining binding of 83% (binding, competition with immobilised ligand; 1 µM).
With `CN(c1ccnc(CNc2nc(Nc3ccc4c(c3)CC(=O)N4)ncc2C(F)(F)F)n1)S(C)(=O)=O` the remaining binding was 84% (cell-free assay, competition with immobilised ligand; 1 µM).
For `CN(C)c1nccc(-c2cnn3ncccc23)n1`, the remaining binding was 100% (binding; 1 µM).
`C[C@@H]1CN(c2ccc3ncc(-c4ccc5[nH]nc(C6CC6)c5c4)n3n2)C[C@H](C)O1` gave a remaining binding of 78% (binding, competition with immobilised ligand; 0.5 µM).
For `Cc1nccc(COC(=O)N2C[C@@H]3[C@@H](CNC(=O)c4ccc5[nH]nnc5c4)[C@@H]3C2)n1`, the remaining binding was 100% (cell-free assay, competition with immobilised ligand; 1 µM).
`O=C(c1ccc(Nc2nccc(-c3cc4ccccc4s3)n2)cc1)N1CCC(N2CCCC2)CC1` has a remaining binding of 85% (binding, competition with immobilised ligand; 1 µM).
For `CC1CCCN1c1nccc(-c2cnn3ncccc23)n1` (centres unmarked), the remaining binding was 100% (binding; 1 µM).
The remaining binding of `COc1cnc(Nc2cccc(S(N)(=O)=O)c2)nc1N1CCN(c2ccccc2)C(=O)C1` is reported as 100% (binding, competition with immobilised ligand; 1 µM).
`C[C@@H]1CCN(c2nccc(-c3cnn4ncccc34)n2)C1` gave a remaining binding of 87% (binding; 1 µM).
With `Cc1c(C(=O)O)cc(-c2ccc(C3CCNCC3)cc2)c2ccc(-c3ccc(C(F)(F)F)cc3)cc12` the remaining binding was 100% (binding, competition with immobilised ligand; 1 µM).
For `Nc1ncc2c(n1)-c1c([nH]c3ccc(C#CC4CC4)cc13)CCCC2`, the remaining binding was 91% (binding, competition with immobilised ligand; 1 µM).
The remaining binding of `c1cnn2ncc(-c3ccnc(N4CCC45COC5)n3)c2c1` is reported as 93% (binding; 1 µM).
For `CCOCCn1cc(C(=O)Nc2ccc(-n3nc(-c4cccnc4)cc3C(F)(F)F)cn2)ccc1=O`, the remaining binding was 97% (cell-free assay, competition with immobilised ligand; 1 µM).
For `N[C@@H]1CCN(c2nccc(-c3cnn4ncccc34)n2)C1`, the remaining binding was 100% (binding; 1 µM).
`COc1ncc2cc3ccccc3nc2c1C#N` gave a remaining binding of 91% (cell-free assay, competition with immobilised ligand; 5 µM).
The remaining binding of `COc1cnc(Nc2cccc(S(N)(=O)=O)c2)nc1N1CCN(c2ccccc2)CC1` is reported as 100% (binding, competition with immobilised ligand; 1 µM).
The remaining binding of `COc1ccc2c(c1)O[C@@H](c1ccc(OC)c(OC)c1)C[C@H]2NC(=O)C1(c2ccc3c(c2)OC(F)(F)O3)CC1` is reported as 89% (cell-free assay, competition with immobilised ligand; 1 µM).
`N#Cc1ccccc1CSc1nnc2c(n1)[nH]c1ccccc12` has a remaining binding of 84% (binding, competition with immobilised ligand; 10 µM).
With `CCC(=O)N[C@H]1CC[C@@H](C(=O)N(C)c2ccc(-c3nc4ccccc4o3)cc2)C1` the remaining binding was 95% (cell-free assay, competition with immobilised ligand; 1 µM).
With `CN(CCCC(F)(F)F)c1nccc(-c2cnn3ncccc23)n1` the remaining binding was 100% (binding; 1 µM).
With `Nc1c(C(=O)NCc2ccc(C(=O)NCCCC3CCCCC3)cc2)cnn1-c1ccccc1` the remaining binding was 100% (cell-free assay, competition with immobilised ligand; 0.1 µM).
`O=C(NCCCN1CCOCC1)c1ccc(Nc2ncc(Cl)c(-c3ccc(Cl)s3)n2)cc1` has a remaining binding of 56% (binding, competition with immobilised ligand; 1 µM).
